In ChEMBL document CHEMBL1641493, “Discovery of fused 5,6-bicyclic heterocycles as γ-secretase modulators” (Bioorg Med Chem Lett, 2011):
The source made the active and inactive calls. The rule behind the calls is not given here.

Assays:
Gamma-secretase = assay: Inhibition of gamma secretase-mediated amyloid beta42 production in HEK293 cells by sandwich immunoassay; assay type: cell-based, Homo sapiens
Outline: (§1)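 HEK293 cells stably transfected with APPsw-lon (pcDNA3.1) treated with compound for 5 h. Aβ in the conditioned medium measured by MSD electrochemiluminescent sandwich immunoassay, using TAG-G2-11/biotin-4G8 for Aβ42 and TAG-W02/biotin-4G8 for total Aβ. IC50 values derived for each, and the ratio taken as total Aβ IC50 over Aβ42 IC50.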

[1] = biological target: Gamma-secretase (Homo sapiens) (UniProt Q96BI3+Q9NZ42+Q8WW43+P49768+Q92542+P49810); assay: Selectivity ratio of IC50 for gamma secretase-mediated total amyloid beta production to IC50 for gamma secretase-mediated amyloid beta42 production in HEK293 cells; assay type: cell-based; outline: as §1
Rattus norvegicus [2] = assay: Antialzheimer activity in CD rat assessed as decrease in amyloid beta42 level in CSF at 30 mg/kg, po after 3 hrs; assay type: functional
Outline: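 Male CD rats (~100 g) given a single oral dose of 30 mg/kg formulated in 20% hydroxypropyl β-cyclodextrin. CSF sampled 3 h after dosing, stored at -80 °C, and CSF Aβ42 quantified with AlphaLISA amyloid assay kits. Effect expressed as % change in Aβ42.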

Rattus norvegicus [3] = assay: Antialzheimer activity in CD rat assessed as decrease in amyloid beta42 level in brain at 30 mg/kg, po after 3 hrs; assay type: functional
Outline: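 Male CD rats (~100 g) dosed orally at 30 mg/kg in 20% hydroxypropyl β-cyclodextrin, brains taken 3 h later and frozen on dry ice. Half cortex homogenized and extracted in 5 M guanidine-HCl/50 mM Tris-HCl pH 8, sonicated, and cleaned up by solid-phase extraction. Eluate dried and resuspended in PBS/0.5% Tween 20, then Aβ42 read by AlphaLISA. Result given as % change.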

| IC50 (Gamma-secretase) [nM] | Ratio IC50 [1] | Compound | further results |
| --- | --- | --- | --- |
| 116 | 165 | COc1cc(-c2nnc3n2CCCN3C(C)c2cc(F)c(F)c(F)c2)ccc1-n1cnc(C)c1 (stereo not drawn) | – |
| 2070 | 10 | CCCCC(=O)N1CCCn2c(-c3ccc(-n4cnc(C)c4)c(OC)c3)nnc21 | – |
| – | – | COc1cc(/C=C2\CCCN([C@@H](C)c3ccc(F)cc3)C2=O)ccc1-n1cnc(C)c1 | inhibition in vivo at 30 mg/kg (Rattus norvegicus [2]): 55%; inhibition in vivo at 30 mg/kg (Rattus norvegicus [3]): 44% |
| 1410 | 14 | COc1ccc(CN2CCCn3c(-c4ccc(-n5cnc(C)c5)c(OC)c4)nnc32)cc1 | – |
| 342 | 58 | COc1cc(-c2nnc3n2CCCN3C(C)c2c(F)cc(F)cc2F)ccc1-n1cnc(C)c1 (stereo not drawn) | – |
| 537 | 37 | COc1cc(-c2onc3c2CCCN3[C@@H](C)c2ccccc2)ccc1-n1cnc(C)c1 | – |
| 509 | 39 | COc1cc(-c2nnc3n2CCCN3C(C)c2ccc(F)cc2)ccc1-n1cnc(C)c1 (stereo not drawn) | – |
| 16400 | 1 | COc1cc(-c2nnc3n2CCCN3C(c2ccc(F)cc2)C2CC2)ccc1-n1cnc(C)c1 (stereo not drawn) | – |
| 552 | 36 | COc1cc(-c2nnc3n2CCCN3Cc2ccc(F)c(F)c2)ccc1-n1cnc(C)c1 | – |
| 1410 | 14 | CCCCCN1CCCn2c(-c3ccc(-n4cnc(C)c4)c(OC)c3)nnc21 | – |
| 19300 | 1 | COc1cc(-c2nnc3n2CCCN3C(=O)c2ccc(F)cc2)ccc1-n1cnc(C)c1 | – |
| 20000 | 1 | COc1cc(-c2nnc3n2CCCN3C(c2ccccc2)C2CC2)ccc1-n1cnc(C)c1 (stereo not drawn) | – |
| 485 | 41 | COc1cc(-c2nnc3n2CCCN3C(=O)C(C)c2ccc(F)cc2)ccc1-n1cnc(C)c1 (stereo not drawn) | – |
| 201 | 99 | CCC(c1cc(F)c(F)c(F)c1)N1CCCc2c(-c3ccc(-n4cnc(C)c4)c(OC)c3)n[nH]c21 (stereo not drawn) | – |
| 2210 | 9 | COc1cc(-c2nnc3n2CCCN3S(=O)(=O)c2ccc(F)cc2)ccc1-n1cnc(C)c1 | – |
| 448 | 29 | COc1cc(-c2noc3c2CCCN3[C@@H](C)c2ccc(F)cc2)ccc1-n1cnc(C)c1 | – |
| 122 | 164 | CC[C@@H](c1cc(F)c(F)c(F)c1)N1CCCc2c(-c3ccc(-n4cnc(C)c4)c(OC)c3)n[nH]c21 | inhibition in vivo at 30 mg/kg (Rattus norvegicus [2]): 26% |
| 164 | 46 | COc1cc(-c2n[nH]c3c2CCCN3C(C)c2ccc(F)cc2)ccc1-n1cnc(C)c1 (stereo not drawn) | – |

| IC50 (Gamma-secretase) [nM] | Ratio IC50 [1] | Compound | further results |
| --- | --- | --- | --- |
| 126 | 159 | COc1cc(-c2nnc3n2CCCN3Cc2ccc(Cl)c(Cl)c2)ccc1-n1cnc(C)c1 | – |
| 145 | 138 | CCCC(c1ccc(F)cc1)N1CCCn2c(-c3ccc(-n4cnc(C)c4)c(OC)c3)nnc21 (stereo not drawn) | – |
| 2530 | 3 | COc1cc(-c2nnc3n2CCCN3Cc2ccc(C#N)cc2)ccc1-n1cnc(C)c1 | – |
| 465 | 38 | COc1cc(-c2onc3c2CCCN3[C@@H](C)c2ccc(F)cc2)ccc1-n1cnc(C)c1 | – |
| 209 | 96 | CC[C@H](c1cc(F)c(F)c(F)c1)N1CCCc2c(-c3ccc(-n4cnc(C)c4)c(OC)c3)n[nH]c21 | – |
| 20000 | 1 | COc1cc(-c2nnc3n2CCCN3C(=O)N2CCOCC2)ccc1-n1cnc(C)c1 | – |
| 1390 | 14 | COc1cc(-c2noc3c2CCCN3[C@H](C)c2ccc(F)cc2)ccc1-n1cnc(C)c1 | – |
| 440 | 46 | COc1cc(-c2onc3c2CCCN3Cc2cc(F)cc(F)c2)ccc1-n1cnc(C)c1 | – |
| 935 | 21 | COc1cc(-c2noc3c2CCCN3[C@@H](C)c2cc(F)cc(F)c2)ccc1-n1cnc(C)c1 | – |
| 1920 | 10 | COc1cc(-c2nnc3n2CCCN3C(=O)Cc2ccc(F)cc2)ccc1-n1cnc(C)c1 | – |
| 619 | 32 | COc1cc(-c2nnc3n2CCCN3CCc2ccc(F)cc2)ccc1-n1cnc(C)c1 | – |
| 540 | 37 | COc1cc(-c2noc3c2CCCN3[C@@H](C)c2cc(F)c(F)c(F)c2)ccc1-n1cnc(C)c1 | – |
| 875 | 17 | CC[C@@H](c1ccc(F)cc1)N1CCCc2c(-c3ccc(-n4cnc(C)c4)c(OC)c3)noc21 | – |
| 20000 | 1 | COc1cc(-c2nnc3n2CCCN3)ccc1-n1cnc(C)c1 | – |
| 156 | 128 | CCC(c1ccc(F)cc1)N1CCCn2c(-c3ccc(-n4cnc(C)c4)c(OC)c3)nnc21 (stereo not drawn) | – |
| 356 | 48 | COc1cc(-c2onc3c2CCCN3Cc2ccc(F)cc2)ccc1-n1cnc(C)c1 | inhibition (Rattus norvegicus [2]): inactive; inhibition (Rattus norvegicus [3]): inactive |
| 649 | 31 | COc1cc(-c2nnc3n2CCCN3Cc2ccc(F)cc2)ccc1-n1cnc(C)c1 | – |
